High-throughput results deposited in PubChem BioAssay by several laboratories.
Hits are enriched below; roughly 0.74% of the tested compounds scored in any of these assays.
RGS16-Gao HTS: RGS16-Galphao interaction regulator (human) | AID 1441 | 220,000 tested, 0.38% active | O15492+P09471 | bead-based flow cytometry RGS16-Galphao binding, fluorescence; actives lie on both sides | binding response (% of control), % at 10 µM;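 note: Galphao activated by GDP with aluminum fluoride before binding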
RGS7-Gao reg: regulators of human RGS7-Galphao interaction; Multiplexed bead flow cytometry, RGS7-Galphao binding; actives lie on both sides; binding response (% of control), % at 10 µM; 220,000 tested, 0.35% active; in the data active = binding response below about 49% or above about 150%; inconclusive = no clear call, values can overlap the other calls; inactive = in between;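 note: fluorescent Galphao held in activated GDP-AlF4 state binding bead-coupled RGS7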
Target sequence (P09471 whole entry, looked up): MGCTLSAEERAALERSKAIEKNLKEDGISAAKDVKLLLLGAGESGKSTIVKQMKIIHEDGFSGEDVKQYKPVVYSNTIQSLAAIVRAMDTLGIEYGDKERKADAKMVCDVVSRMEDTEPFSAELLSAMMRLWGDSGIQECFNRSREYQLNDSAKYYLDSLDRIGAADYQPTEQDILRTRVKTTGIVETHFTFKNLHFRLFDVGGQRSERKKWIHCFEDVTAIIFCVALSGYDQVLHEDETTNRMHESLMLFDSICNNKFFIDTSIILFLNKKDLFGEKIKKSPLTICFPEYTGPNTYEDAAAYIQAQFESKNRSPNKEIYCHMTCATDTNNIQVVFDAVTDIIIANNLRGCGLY
RGS8-Gao reg: regulators of human RGS8-Galphao interaction | P09471 | multiplexed bead flow cytometry, RGS8-Galphao binding; actives lie on both sides | response (percent of control binding), % at 10 µM | 220,000 tested, 0.34% active | AID 1423; in the data active = response below about 60% or above about 140%; inactive = in between;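 note: Galphao activated as the GDP aluminium fluoride complex binding bead-coupled RGS8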
Biofilm kill mix: mixture kills Candida albicans biofilm cells; 120,000 tested, 0.02% active; C. albicans biofilm persisters + clotrimazole, fluorescence viability; primary screen in compound mixtures of four per well; inhibition, % at 7.6 µM;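 active = inhibition above 30.3% in the primary screen of four-compound pools, then above 30% when the compound was retested; inconclusive = passed the primary limit but could not be retested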;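 note: compounds exposed to preformed 24 h biofilms for 48 h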
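System: C. albicans CAF4-2 wild-type biofilms; Medium: RPMI/MOPS medium, pH 7.0; Reagent: Clotrimazole, 50 µg/mL; Times: biofilm formation 24 h, compound exposure 48 h, 37 °C; Detection: 2-h Alamar Blue fluorescence, 535/590 nm excitation/emission; Evaluation: percent inhibition of biofilm viability.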
RGS4-Gao reg: modulates binding of RGS4 to human Galphao. 220,000 tested, 0.33% active. Multiplexed bead flow cytometry; actives lie on both sides. binding response (% of control), % at 10 µM. P09471; in the data active = binding response below about 49% or above about 150%; inactive = in between;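 note: fluorescent Galphao activated with aluminum fluoride binding bead-coupled RGS4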
RGS-Gao: modulates binding between human RGS4 and Galphao. 1,600 tested, 99% active. shares compounds with RGS16-Gao HTS. RGS4–Galpha-o binding response, % at 10 µM. AID 1504. multiplexed bead flow cytometry, RGS–Galpha-o binding;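 note: fluorescently labeled Galpha-o bound to GDP with aluminium fluoride binding biotinylated RGS beads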
Biotin-avidin: counter-screen: compounds disrupting biotin binding to avidin beads; shares compounds with RGS16-Gao HTS; streptavidin beads, fluorescein-biotin binding, flow cytometry; inhibition, % at 10 µM; 1,700 tested, under 10 active;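 active = inhibition above 50%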;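 note: median green fluorescence of gated singlet beads compared with DMSO control wells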
RGS8-Gao confirm: RGS8-Galphao interaction regulation, single point confirmation; shares compounds with RGS16-Gao HTS; bead-based flow cytometry RGS8-Galphao binding, fluorescence; actives lie on both sides; binding response (% of control), % at 10 µM; 1,700 tested, 3% active; AID 1836; in the data active = binding response below about 72% or above about 130%; inactive = in between;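 note: Galphao activated as GDP AlF4 complex before binding bead RGS8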
RGS7-Gao single: confirmation of regulators of human RGS7-Galphao interaction; bead-based flow cytometry RGS7-Galphao binding; actives lie on both sides; shares compounds with RGS16-Gao HTS; 1,700 tested, 7.8% active; response (percent of control binding), % at 10 µM; in the data active = response below about 75% or above about 130%; inactive = in between;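 note: fluorescent Galphao activated with GDP and aluminum fluoride binding bead-coupled RGS7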
RGS16-Gao conf: RGS16-Galphao interaction regulation, single point confirmation; bead-based flow cytometry, RGS16-Galphao binding; actives lie on both sides; response (% of control binding), % at 10 µM; shares compounds with RGS16-Gao HTS; AID 1838; 1,700 tested, 4% active; in the data active = response below about 74% or above about 130%; inactive = in between;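 note: Galphao activated as the GDP aluminium fluoride complex binding bead-coupled RGS16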
RGS4-Gao confirm: RGS4-Galphao interaction regulation, single point confirmation | shares compounds with RGS16-Gao HTS | RGS4-Galphao binding, multiplexed bead flow cytometry; actives lie on both sides | binding response (% of control), % at 10 µM | 1,700 tested, 4% active | AID 1840; in the data active = binding response below about 74% or above about 130%; inactive = in between
RGS19-Gao conf: confirmation of regulators of human RGS19-Galphao interaction | shares compounds with RGS16-Gao HTS | bead-based flow cytometry RGS19-Galphao binding; actives lie on both sides | response (percent of control binding), % at 10 µM | 1,700 tested, 5% active; in the data active = response below about 50% or above about 160%; inactive = in between
Target sequence (P09471 whole entry, looked up): as above
Target sequence (P49795 whole entry, looked up): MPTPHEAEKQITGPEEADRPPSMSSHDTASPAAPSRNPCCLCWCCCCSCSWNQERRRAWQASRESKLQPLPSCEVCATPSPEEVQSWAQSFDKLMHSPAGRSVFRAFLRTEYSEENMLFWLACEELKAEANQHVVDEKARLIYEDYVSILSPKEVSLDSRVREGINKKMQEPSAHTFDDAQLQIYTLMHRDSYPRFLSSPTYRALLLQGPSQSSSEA
Hits are given with their value; - = inactive; ? = inconclusive; . = not tested or not shown; [ ] = remark or other dose. Unless noted, the rule behind the calls is not given here.

SMILES	RGS16-Gao HTS	RGS7-Gao reg	RGS8-Gao reg	Biofilm kill mix	RGS4-Gao reg	Biotin-avidin	RGS8-Gao confirm	RGS7-Gao single	RGS16-Gao conf	RGS4-Gao confirm	RGS19-Gao conf	others
CNCCCNC(=O)c1ccc(/C=N/O)nc1	-	-	-	-	-	.	.	.	.	.	.
CC(Sc1nnc2ccccn12)C(=O)Nc1ccc2c(c1)OCO2 (stereo not drawn)	-	?	-	-	-	.	.	.	.	.	.
Cc1nc(Nc2cccc(C(C)O)c2)c2nnn(Cc3ccccc3F)c2n1 (stereo not drawn)	-	-	-	-	-	.	.	.	.	.	.
Cc1csc(NC(=O)CSc2nnc(CCNC(=O)c3ccc(Cl)c(Cl)c3)n2C)n1	.	.	.	.	.	-	-	-	-	-	-
O=C(NCc1cccnc1)c1ccc(COc2cccc3ccccc23)o1	-	47	56	.	49	-	-	-	-	-	-
CCCCOC(=O)c1ccc(NC(=O)c2ccccc2OC)cc1	18.5	-	-	-	-	-	-	-	-	-	-	RGS-Gao=77.4
CSc1nc(-c2ccccc2)nn1S(=O)(=O)c1ccc(Cl)cc1	-	-	-	.	-	.	.	.	.	.	.
O=C(COc1ccc(/C=N/NC(=O)c2cc3ccccc3o2)cc1Cl)Nc1ccccc1	-	218[activator]	225[activator]	.	373[activator]	-	-	-	-	-	166[activator]
Cc1ccc(C2=N/C(=C/N3CCOCC3)C(=O)O2)cc1	-	-	-	.	-	.	.	.	.	.	.
COCCN(CC(=O)NC1CCCCC1)C(=O)CCCC(=O)Nc1ccccn1	-	-	-	-	-	.	.	.	.	.	.
CCc1ccc(NC(=O)C(=O)NCCOc2ccccc2Cl)cc1	-	-	-	-	-	.	.	.	.	.	.
Cc1onc(C(=O)NCc2ccccn2)c1[N+](=O)[O-]	-	-	-	-	-	.	.	.	.	.	.
COc1ccc(N2CCN(C(=O)c3cccn4c(=O)c5ccccc5nc34)CC2)cc1	-	-	-	-	-	.	.	.	.	.	.
Cc1ccc(OCCN2C(=O)c3ccccc3C2=O)cc1	-	-	-	.	-	.	.	.	.	.	.
O=C(C1=NN[C@@H]2C(=O)N(Cc3ccccc3)C(=O)[C@H]12)c1ccc(F)cc1	-	?	-	-	-	.	.	.	.	.	.
COC(=O)C1=C(N)Oc2cc(C)n(Cc3cccnc3)c(=O)c2C1c1cccc(OC)c1OC (stereo not drawn)	-	240[activator]	-	.	-	-	-	-	-	-	-	RGS-Gao=125
CCCOC(=O)c1ccc(NC(=O)c2ccccc2OC)cc1	-	-	-	-	-	.	.	.	.	.	.
Cc1c(C(=O)N/N=C/c2ccc(N(C)C)cc2)[nH]c2ccc(Cl)cc12	22.7	-	-	-	-	-	-	-	-	-	-	RGS-Gao=94.0
CCC(OC(=O)C1=Cc2ccccc2OC1)C(=O)NC1CCCC1 (stereo not drawn)	.	.	.	.	.	-	-	-	-	-	-
OC12CCCCC1C(c1ccc3c(c1)OCO3)N(Cc1ccccc1F)CC2 (stereo not drawn)	-	158.4[activator]	-	.	-	-	-	-	-	-	-	RGS-Gao=113.4
O=C(NCc1ccccc1)c1cnsn1	6.7	9.6	13	.	24	-	-	-	-	-	-
O=C(NCc1ccccc1)c1ccc(C(=O)N(C2CCCCC2)C2CCCCC2)cc1	.	.	.	.	.	-	-	-	-	-	-
CCC(C)(C)n1nnnc1CN1CCN(c2ccc(OC)cc2)CC1	-	-	-	-	-	.	.	.	.	.	.
Cc1ccc(-n2c(CCc3nc4ccccc4[nH]3)n[nH]c2=S)cc1	-	-	-	-	-	.	.	.	.	.	.
COC(=O)Cc1c(C)nc2nc(NCc3ccc(Cl)cc3)[nH]n2c1=O	177.9[activator]	150.7[activator]	-	.	155.0[activator]	-	-	-	-	-	-
SMILES	RGS16-Gao HTS	RGS7-Gao reg	RGS8-Gao reg	Biofilm kill mix	RGS4-Gao reg	Biotin-avidin	RGS8-Gao confirm	RGS7-Gao single	RGS16-Gao conf	RGS4-Gao confirm	RGS19-Gao conf	others
COc1cc(/C=C(/C#N)C(=O)Nc2ccc(Cl)cc2)ccc1Oc1nc(Cl)ncc1F	-	?	-	-	-	.	.	.	.	.	.
CC1=C(C(=O)Nc2ccc(C)cc2)C(c2cccs2)NC(=S)N1 (stereo not drawn)	-	46.1	-	-	-	-	-	-	-	-	-	RGS-Gao=53.6
O=C(CN1CCN(c2ncccn2)CC1)N1CCCC1	-	-	-	-	-	.	.	.	.	.	.
COc1ccc(N(CC(=O)Nc2ccc(OC)c(Cl)c2)S(=O)(=O)c2c(C)noc2C)cc1	227.2[activator]	-	140.8[activator]	.	-	-	-	-	-	-	-	RGS-Gao=116.2
COc1ccc(-c2noc(Cc3ccc(Cl)cc3)n2)cc1OC	-	166.5[activator]	-	.	-	-	-	-	-	-	-	RGS-Gao=109.2
CCCCNC(=O)CN(CCc1ccccc1)S(C)(=O)=O	-	-	-	.	168.7[activator]	-	-	-	-	-	-
CC(CCCC(C)(C)O)CC1C2=C(CCCC2=O)OC2=C1C(=O)CCC2 (stereo not drawn)	-	-	-	-	-	.	.	.	.	.	.
N#CC(C#N)=Cc1cccn1-c1ccc(S(N)(=O)=O)cc1	-	-	-	-	-	.	.	.	.	.	.
